# Laboratory results reported in ChEMBL document CHEMBL1128440 (J Med Chem, 1995).
# Where “and” joins values, the source holds several entries; their conditions need not be identical. Equal values may be shown once.
# How the values were obtained:
# [1] = target: T1, Progesterone receptor (Homo sapiens) (UniProt P06401); assay: Binding selectivity index as the ratio of RBA value to that of NSB value.
# T1 sequence (whole entry): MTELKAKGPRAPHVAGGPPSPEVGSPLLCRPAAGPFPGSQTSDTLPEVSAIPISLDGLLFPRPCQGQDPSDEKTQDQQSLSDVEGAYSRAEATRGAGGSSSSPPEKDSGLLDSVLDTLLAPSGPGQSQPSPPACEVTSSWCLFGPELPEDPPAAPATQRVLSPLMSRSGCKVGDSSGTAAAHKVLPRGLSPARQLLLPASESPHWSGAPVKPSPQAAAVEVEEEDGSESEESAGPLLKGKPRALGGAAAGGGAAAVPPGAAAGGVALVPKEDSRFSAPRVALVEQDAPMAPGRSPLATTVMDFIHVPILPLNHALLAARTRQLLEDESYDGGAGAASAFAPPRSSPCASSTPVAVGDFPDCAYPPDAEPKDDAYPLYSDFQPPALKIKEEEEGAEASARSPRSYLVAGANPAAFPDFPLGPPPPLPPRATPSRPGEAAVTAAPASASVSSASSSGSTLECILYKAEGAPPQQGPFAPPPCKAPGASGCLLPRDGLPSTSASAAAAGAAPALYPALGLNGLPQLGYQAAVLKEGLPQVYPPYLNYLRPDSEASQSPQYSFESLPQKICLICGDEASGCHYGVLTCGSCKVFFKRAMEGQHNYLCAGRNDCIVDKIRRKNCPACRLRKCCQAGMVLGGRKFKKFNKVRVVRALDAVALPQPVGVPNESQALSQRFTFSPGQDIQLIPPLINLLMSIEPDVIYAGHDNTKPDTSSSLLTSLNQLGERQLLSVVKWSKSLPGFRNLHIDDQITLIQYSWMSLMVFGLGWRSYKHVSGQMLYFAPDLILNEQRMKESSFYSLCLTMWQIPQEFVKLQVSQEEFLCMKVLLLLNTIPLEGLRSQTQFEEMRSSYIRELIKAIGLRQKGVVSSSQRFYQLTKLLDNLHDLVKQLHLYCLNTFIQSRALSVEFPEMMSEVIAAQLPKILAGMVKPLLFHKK
# In short: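 BSI calculated as the ratio of RBA to NSB.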
# [2] = target: T1, Progesterone receptor (Homo sapiens); assay: Relative binding affinity against progesterone receptor at 0 degree Celsius determined in a competitive radiometric binding assay (R5020=100%).
# In short: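 Competitive radiometric binding at 0 °C against tritium-labeled R5020 as the standard (RBA = 100). Values are the average of two experiments.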
# [3] = target: T1, Progesterone receptor (Homo sapiens); assay: Nonspecific binding affinity against progesterone receptor was estimated relative to compound R5020
# [4] = Partition coefficient (logP); format: physicochemical; conditions: octanol/water
# In short: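 log P(o/w) (octanol/water) estimated by a reversed-phase HPLC method.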
# Rattus norvegicus [5] = species: Rattus norvegicus; assay: Tissue biodistribution into estrogen-primed immature female rat brain at 1 hr time interval; format: ADME, organism-based; conditions: in vivo
# In short: (§1)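 Immature female Sprague-Dawley rats (25 days old, ≈50 g, five per time point) primed with estradiol, 5 μg sc daily for 2 days in 50% ethanol/sunflower seed oil, used 24 h after the last injection. The 18F-labeled ligand was given iv by tail vein in 10% ethanol/saline. Decapitated at 1 or 3 h; blood and organs weighed and gamma-counted. Reported as %ID/g ± SD, n = 5.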
# Rattus norvegicus [6] = species: Rattus norvegicus; assay: Tissue biodistribution into estrogen-primed immature female rat bone at 1 hr time interval; format: ADME, organism-based, Bone element; conditions: in vivo; in short: as §1
# Rattus norvegicus [7] = species: Rattus norvegicus; assay: Tissue biodistribution into estrogen-primed immature female rat lung at 1 hr time interval; format: ADME, organism-based; conditions: in vivo; in short: as §1
# Rattus norvegicus [8] = species: Rattus norvegicus; assay: Tissue biodistribution into estrogen-primed immature female rat kidney at 1 hr time interval; format: ADME, organism-based; conditions: in vivo; in short: as §1
# Rattus norvegicus [9] = species: Rattus norvegicus; assay: Tissue biodistribution into estrogen-primed immature female rat uterus/muscle at 1 hr time interval; format: ADME, organism-based; conditions: in vivo
# Rattus norvegicus [10] = species: Rattus norvegicus; assay: Tissue biodistribution into estrogen-primed immature female rat liver at 1 hr time interval; format: ADME, organism-based; conditions: in vivo; in short: as §1
# Rattus norvegicus [11] = species: Rattus norvegicus; assay: Tissue biodistribution into estrogen-primed immature female rat blood at 1 hr time interval; format: ADME, organism-based; conditions: in vivo; in short: as §1
# Rattus norvegicus [12] = species: Rattus norvegicus; assay: Tissue biodistribution into estrogen-primed immature female rat uterus at 1 hr time interval; format: ADME, organism-based; conditions: in vivo; in short: as §1
# Rattus norvegicus [13] = species: Rattus norvegicus; assay: Tissue biodistribution into estrogen-primed immature female rat uterus/blood at 1 hr time interval; format: ADME, organism-based; conditions: in vivo; in short: as §1
# Rattus norvegicus [14] = species: Rattus norvegicus; assay: Tissue biodistribution into estrogen-primed immature female rat fat at 1 hr time interval; format: ADME, organism-based, Adipose tissue; conditions: in vivo; in short: as §1
# Rattus norvegicus [15] = species: Rattus norvegicus; assay: Tissue biodistribution into estrogen-primed immature female rat ovaries at 1 hr time interval; format: ADME, organism-based, Female gonad; conditions: in vivo; in short: as §1
# Rattus norvegicus [16] = species: Rattus norvegicus; assay: Tissue biodistribution into estrogen-primed immature female rat muscle at 1 hr time interval; format: ADME, organism-based; conditions: in vivo; in short: as §1
SMILES,BSI [1],RBA [2],NSB [3],logP [4],logP ([4]; read-out: logP),Injected dose/g (Rattus norvegicus [5]) [%],Injected dose/g (Rattus norvegicus [6]) [%],Injected dose/g (Rattus norvegicus [7]) [%],Injected dose/g (Rattus norvegicus [8]) [%],Uterus to muscle uptake ratio (Rattus norvegicus [9]) [%],Injected dose/g (Rattus norvegicus [10]) [%],Injected dose/g (Rattus norvegicus [11]) [%],Injected dose/g (Rattus norvegicus [12]) [%],Uterus to blood concentration ratio (Rattus norvegicus [13]) [%],Injected dose/g (Rattus norvegicus [14]) [%],Injected dose/g (Rattus norvegicus [15]) [%],Injected dose/g (Rattus norvegicus [16]) [%]
CC[C@@H]1C[C@H]2[C@@H]3CCC4=CC(=O)CC[C@@H]4[C@H]3CC[C@]2(C)[C@H]1C(=O)CO,206,200,0.97,–,–,–,–,–,–,–,–,–,–,–,–,–,–
C[C@]12CCC3C(CCC4=CC(=O)CC[C@@H]43)C1C[C@H]1OC(c3ccco3)O[C@]12C(=O)CO (stereo partly specified),–,–,0.96 and 0.76,3.78,4.01,–,–,–,–,–,–,–,–,–,–,–,–
C[C@@]1(c2ccc(F)cc2)O[C@@H]2CC3C4CCC5=CC(=O)CC[C@@H]5C4CC[C@]3(C)[C@]2(C(=O)CO)O1 (stereo partly specified),98,240,2.45,–,–,0.34,0.62,0.6,1.42,8.2,4.25,0.26,3.65,14,3.53,2.8,0.44
